Experiment [1] relates to Staphylococcus aureus. Description: In vitro antimicrobial activity against Staphylococcus aureus was evaluated by measuring the diameter of zone of inhibition; NS denotes no significant inhibition. The experiment is classed as functional, organism-based. The method, boiled down: (§1)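 Disc diffusion on nutrient agar seeded with the bacterium: glass microfiber discs (0.6 cm) saturated with 0.2 mL of aqueous compound solutions at different concentrations; incubation at 37°C for 48 h; diameter of growth-inhibition zone read in millimetres.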

Experiment [2] relates to Pseudomonas aeruginosa. Description: In vitro antimicrobial activity against Pseudomonas aeruginosa was evaluated by measuring the diameter of zone of inhibition; NS denotes no significant inhibition. The experiment is classed as functional, organism-based. The method, boiled down: as §1
Experiment [3] has as its system Candida albicans. Put plainly: In vitro antifungal activity against Candida albicans was evaluated by measuring the diameter of zone of inhibition; NS denotes no significant inhibition. It counts as functional, organism-based. The method, boiled down: (§2)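 Disc diffusion: glass microfiber discs (0.6 cm) saturated with 0.2 mL of aqueous compound solutions at various concentrations, placed on malt extract agar seeded with the yeast; plates incubated at 28°C for 96 h; inhibition zone diameter measured in mm.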

The subject of experiment [4] is Escherichia coli. Put plainly: In vitro antimicrobial activity against Escherichia coli was evaluated by measuring the diameter of zone of inhibition; NS denotes no significant inhibition. The experiment is classed as functional, organism-based. The method, boiled down:
as §1

Experiment [5] deals with Candida albicans. Put plainly: In vitro antifungal activity against Candida albicans was evaluated by measuring the diameter of zone of inhibition. The experiment is classed as functional. The method, boiled down: as §2
For experiment [6], the system named is Staphylococcus aureus. Put plainly: In vitro antimicrobial activity against Staphylococcus aureus was evaluated by measuring the diameter of zone of inhibition. The experiment is classed as functional. The method in brief:
as §1

For experiment [7], the system named is Escherichia coli. Description: In vitro antimicrobial activity against Escherichia coli was evaluated by measuring the diameter of zone of inhibition. The experiment is classed as functional. The method in brief:
as §1

Experiment [8] relates to Pseudomonas aeruginosa. Put plainly: In vitro antimicrobial activity against Pseudomonas aeruginosa was evaluated by measuring the diameter of zone of inhibition. It counts as functional. The method, boiled down:
as §1

For 27 compounds, Inhibition results are on record in ChEMBL document CHEMBL1137886, “Pyridazine derivatives and related compounds. Part 13: Synthesis and antimicrobial activity of some pyridazino[3',4':3,4]pyrazolo[5,1-c]-1,2,4-triazines” (2004).

Consider `O=C(NNc1ccccc1)c1nnc2c3c(-c4ccccc4)c(-c4ccccc4)nnc3nn2c1-c1ccccc1`, for which the Inhibition entry in experiment [1], in experiment [2], in experiment [3] and in experiment [4] was “No inhibition” in each case.
On to `Cc1c(C(=O)N/N=C/c2ccc3ccccc3c2)nnc2c3c(-c4ccccc4)c(-c4ccccc4)nnc3nn12`, for which the Inhibition entry in experiment [1], in experiment [2], in experiment [3] and in experiment [4] was “No inhibition” throughout.
The compound `Cc1ccc(/C=N/NC(=O)c2nnc3c4c(-c5ccccc5)c(-c5ccccc5)nnc4nn3c2C)s1` gave an Inhibition in experiment [5] of 2 mm.
For `c1ccc(-c2nnc3nn4c(-c5ccccc5)cnnc4c3c2-c2ccccc2)cc1`, the Inhibition entry in experiment [1], in experiment [2], in experiment [3] and in experiment [4] was “No inhibition” throughout.
Consider `CCOC(=O)c1nnc2c3c(-c4ccccc4)c(-c4ccccc4)nnc3nn2c1-c1ccccc1`, for which the Inhibition result in experiment [1], in experiment [2], in experiment [3] and in experiment [4] was “No inhibition” in each case.
Turning to `CC(=O)c1nnc2c3c(-c4ccccc4)c(-c4ccccc4)nnc3nn2c1C`, the Inhibition in experiment [6] came out at 4 mm; in experiment [5], 3 mm.
Regarding `NNC(=O)c1nnc2c3c(-c4ccccc4)c(-c4ccccc4)nnc3nn2c1-c1ccccc1`, the Inhibition entry in experiment [1], in experiment [2], in experiment [3] and in experiment [4] was “No inhibition” in each case.
Consider `COc1ccc(/C=N/NC(=O)c2nnc3c4c(-c5ccccc5)c(-c5ccccc5)nnc4nn3c2C)cc1`, for which the Inhibition in experiment [6] is 3 mm.
Turning to `Cc1cnnc2c3c(-c4ccccc4)c(-c4ccccc4)nnc3nn12`, the Inhibition entry in experiment [1], in experiment [2], in experiment [3] and in experiment [4] was “No inhibition” throughout.
Consider `NC(=O)NNC(=O)c1nnc2c3c(-c4ccccc4)c(-c4ccccc4)nnc3nn2c1-c1ccccc1`, for which the Inhibition result in experiment [1], in experiment [2], in experiment [3] and in experiment [4] was “No inhibition” in each case.
`Cc1ccc(/C=N/NC(=O)c2nnc3c4c(-c5ccccc5)c(-c5ccccc5)nnc4nn3c2C)o1`: the Inhibition result in experiment [1], in experiment [2], in experiment [3] and in experiment [4] was “No inhibition” throughout.
For `CCOC(=O)c1nnc2c3c(-c4ccccc4)c(-c4ccccc4)nnc3nn2c1C`, the Inhibition result in experiment [1], in experiment [2], in experiment [3] and in experiment [4] was “No inhibition” each time.
Compound `Cc1c(C(=O)N/N=C/c2ccco2)nnc2c3c(-c4ccccc4)c(-c4ccccc4)nnc3nn12` showed an Inhibition in experiment [7] of 2 mm.
Take `Cc1c(/C(=N/NC(N)=O)c2ccccc2)nnc2c3c(-c4ccccc4)c(-c4ccccc4)nnc3nn12`: the Inhibition in experiment [6] was found to be 4 mm; in experiment [8], 2 mm; in experiment [7], 3 mm.
For `Cc1c(C(=O)N/N=C/c2ccccc2)nnc2c3c(-c4ccccc4)c(-c4ccccc4)nnc3nn12`, the Inhibition entry in experiment [1], in experiment [2], in experiment [3] and in experiment [4] was “No inhibition” in each case.
For the compound `Cc1c(C(=O)N/N=C/c2ccc(Cl)cc2)nnc2c3c(-c4ccccc4)c(-c4ccccc4)nnc3nn12`, the Inhibition result in experiment [1], in experiment [2], in experiment [3] and in experiment [4] was “No inhibition” throughout.
Turning to `Cc1c(/C(=N/N)c2ccccc2)nnc2c3c(-c4ccccc4)c(-c4ccccc4)nnc3nn12`, the Inhibition entry in experiment [1], in experiment [2], in experiment [3] and in experiment [4] was “No inhibition” in each case.
Regarding `Cc1c(C(=O)N/N=C/c2cccn2C)nnc2c3c(-c4ccccc4)c(-c4ccccc4)nnc3nn12`, the Inhibition result in experiment [1], in experiment [2], in experiment [3] and in experiment [4] was “No inhibition” in each case.
As for `Cc1c(C(=O)NNC(N)=O)nnc2c3c(-c4ccccc4)c(-c4ccccc4)nnc3nn12`, the Inhibition entry in experiment [1], in experiment [2], in experiment [3] and in experiment [4] was “No inhibition” throughout.
Consider `Cc1c(/C(=N/Nc2ccccc2)c2ccccc2)nnc2c3c(-c4ccccc4)c(-c4ccccc4)nnc3nn12`, for which the Inhibition entry in experiment [1], in experiment [2], in experiment [3] and in experiment [4] was “No inhibition” each time.
`O=C(O)c1nnc2c3c(-c4ccccc4)c(-c4ccccc4)nnc3nn2c1-c1ccccc1`: the Inhibition result in experiment [1], in experiment [2], in experiment [3] and in experiment [4] was “No inhibition” in each case.
For `Cc1c(C(=O)O)nnc2c3c(-c4ccccc4)c(-c4ccccc4)nnc3nn12`, the Inhibition entry in experiment [1], in experiment [2], in experiment [3] and in experiment [4] was “No inhibition” throughout.
Take `C/C(=N\NC(N)=O)c1nnc2c3c(-c4ccccc4)c(-c4ccccc4)nnc3nn2c1C`: the Inhibition result in experiment [1], in experiment [2], in experiment [3] and in experiment [4] was “No inhibition” throughout.
Turning to `Cc1c(C(=O)N/N=C/c2ccc([N+](=O)[O-])cc2)nnc2c3c(-c4ccccc4)c(-c4ccccc4)nnc3nn12`, in experiment [7], the Inhibition was 5 mm.
With `Cc1c(C(=O)N/N=C/c2cccs2)nnc2c3c(-c4ccccc4)c(-c4ccccc4)nnc3nn12`, the Inhibition in experiment [6] and in experiment [7] was 2 mm throughout.
In experiment [7], `Cc1c(C(=O)N/N=C/c2ccc[nH]2)nnc2c3c(-c4ccccc4)c(-c4ccccc4)nnc3nn12` came in with an Inhibition of 2 mm.
For the compound `Cc1c(C(=O)NNc2ccccc2)nnc2c3c(-c4ccccc4)c(-c4ccccc4)nnc3nn12`, the Inhibition entry in experiment [1], in experiment [2], in experiment [3] and in experiment [4] was “No inhibition” each time.
